Results taken from ChEMBL document CHEMBL1154962, “Novel 6-N-arylcarboxamidopyrazolo[4,3-d]pyrimidin-7-one derivatives as potential anti-cancer agents” (2010).

What was measured:
[1] = tested on: HT-29; test: Cytotoxicity against human HT-29 cells at 100 uM after 2 days by sulforhodamine B assay; type: functional; details: HT-29, 48 h
How it was run: (§1)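 Five human cancer lines (HT-29, DU-145, A-549, SK-MEL-2, SK-OV-3) seeded at 3–7 × 10³ cells/well; compounds at 100 µM added in duplicate; 37 °C, 5% CO₂, two days. Fixed with formalin, SRB stained, washed with 1% acetic acid, dye solubilized in 10 mM unbuffered Tris base; OD at 520 nm. Read-out is % inhibition.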

[2] = tested on: SK-MEL-2; test: Cytotoxicity against human SK-MEL-2 cells at 100 uM after 2 days by sulforhodamine B assay; type: functional; details: SK-MEL-2, 48 h; how it was run: as §1
[3] = tested on: DU-145; test: Cytotoxicity against human DU145 cells at 100 uM after 2 days by sulforhodamine B assay; type: functional; details: DU-145, 48 h; how it was run: as §1
[4] = tested on: A549; test: Cytotoxicity against human A549 cells at 100 uM after 2 days by sulforhodamine B assay; type: functional; details: A549, 48 h; how it was run: as §1
[5] = tested on: SK-OV-3; test: Cytotoxicity against human SKOV3 cells at 100 uM after 2 days by sulforhodamine B assay; type: functional; details: SK-OV-3, 48 h; how it was run: as §1
[6] = tested on: HT-29; test: Growth inhibition of human HT-29 cells after 2 days by MTT assay; type: functional; details: HT-29, 48 h
How it was run: (§2)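 HT-29 and DU-145 cells seeded at 5 × 10⁴ cells/mL; serial concentrations added in duplicate; 37 °C, 5% CO₂, two days. MTT dye (Cell Titer96) for up to 4 h at 37 °C, then solubilization/stop mix overnight at room temperature; OD at 570 nm. GI₅₀ = concentration giving 50% growth inhibition; mean ± SEM of three or more experiments; doxorubicin as internal standard.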

[7] = tested on: DU-145; test: Growth inhibition of human DU145 cells after 2 days by MTT assay; type: functional; details: DU-145, 48 h; how it was run: as §2
[8] = target: T1, Aurora kinase A (Homo sapiens) (UniProt O14965); test: Inhibition of human Aurora A assessed as remaining enzyme activity at 10 uM; values are per cent of control
T1 sequence (whole entry): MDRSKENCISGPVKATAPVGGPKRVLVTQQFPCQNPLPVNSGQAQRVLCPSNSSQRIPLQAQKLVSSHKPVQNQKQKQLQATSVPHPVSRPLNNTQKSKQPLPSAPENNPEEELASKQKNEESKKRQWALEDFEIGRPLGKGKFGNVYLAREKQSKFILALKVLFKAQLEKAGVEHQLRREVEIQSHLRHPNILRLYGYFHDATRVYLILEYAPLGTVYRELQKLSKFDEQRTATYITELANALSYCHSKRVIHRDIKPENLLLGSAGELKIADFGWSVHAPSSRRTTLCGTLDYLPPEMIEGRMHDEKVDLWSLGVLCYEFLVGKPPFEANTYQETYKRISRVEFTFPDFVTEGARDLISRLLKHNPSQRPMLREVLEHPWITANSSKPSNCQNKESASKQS

[9] = target: Glycogen synthase kinase-3 beta (Homo sapiens) (UniProt P49841); test: Inhibition of human GSK3-beta at 10 uM
[10] = target: Epidermal growth factor receptor (Homo sapiens) (UniProt P00533); test: Inhibition of human EGFR assessed as remaining enzyme activity at 10 uM; values are per cent of control
[11] = target: T1, Aurora kinase A (Homo sapiens); test: Inhibition of human Aurora A at 10 uM
[12] = target: Glycogen synthase kinase-3 beta (Homo sapiens) (UniProt P49841); test: Inhibition of human GSK3-beta assessed as remaining enzyme activity at 10 uM; values are per cent of control
[13] = target: Platelet-derived growth factor receptor alpha (Homo sapiens) (UniProt P16234); test: Inhibition of human PDGFRalpha assessed as remaining enzyme activity at 10 uM; values are per cent of control
Sequence of Platelet-derived growth factor receptor alpha (Homo sapiens) (P16234 whole entry): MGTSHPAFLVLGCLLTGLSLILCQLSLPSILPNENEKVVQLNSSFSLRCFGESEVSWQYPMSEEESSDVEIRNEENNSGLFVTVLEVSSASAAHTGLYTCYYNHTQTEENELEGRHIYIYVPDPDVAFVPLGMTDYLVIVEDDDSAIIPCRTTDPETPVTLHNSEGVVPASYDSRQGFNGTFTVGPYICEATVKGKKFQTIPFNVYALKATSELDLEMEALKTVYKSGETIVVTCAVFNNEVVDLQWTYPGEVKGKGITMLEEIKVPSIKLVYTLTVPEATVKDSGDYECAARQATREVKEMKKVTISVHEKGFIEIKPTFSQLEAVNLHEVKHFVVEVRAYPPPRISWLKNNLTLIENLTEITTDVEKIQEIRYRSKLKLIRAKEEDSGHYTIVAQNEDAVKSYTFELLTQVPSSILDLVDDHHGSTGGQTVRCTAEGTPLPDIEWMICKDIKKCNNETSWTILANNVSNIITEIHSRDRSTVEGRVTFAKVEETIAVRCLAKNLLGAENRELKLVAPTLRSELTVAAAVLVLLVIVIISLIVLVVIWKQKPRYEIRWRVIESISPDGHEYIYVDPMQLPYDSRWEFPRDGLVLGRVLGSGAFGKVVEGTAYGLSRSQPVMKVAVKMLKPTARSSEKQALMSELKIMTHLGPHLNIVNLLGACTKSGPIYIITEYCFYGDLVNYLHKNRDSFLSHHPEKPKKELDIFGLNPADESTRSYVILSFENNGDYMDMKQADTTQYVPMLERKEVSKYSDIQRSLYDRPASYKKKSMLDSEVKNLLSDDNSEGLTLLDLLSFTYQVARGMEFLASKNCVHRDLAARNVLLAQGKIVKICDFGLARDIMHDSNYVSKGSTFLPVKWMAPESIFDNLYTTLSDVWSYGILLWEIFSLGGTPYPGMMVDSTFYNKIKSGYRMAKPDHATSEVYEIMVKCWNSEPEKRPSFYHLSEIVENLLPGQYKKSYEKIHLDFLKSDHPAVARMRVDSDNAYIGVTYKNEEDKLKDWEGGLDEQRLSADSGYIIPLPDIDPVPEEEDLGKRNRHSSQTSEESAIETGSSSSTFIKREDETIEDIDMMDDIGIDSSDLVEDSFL

Sequence of Glycogen synthase kinase-3 beta (Homo sapiens) (P49841 whole entry, looked up): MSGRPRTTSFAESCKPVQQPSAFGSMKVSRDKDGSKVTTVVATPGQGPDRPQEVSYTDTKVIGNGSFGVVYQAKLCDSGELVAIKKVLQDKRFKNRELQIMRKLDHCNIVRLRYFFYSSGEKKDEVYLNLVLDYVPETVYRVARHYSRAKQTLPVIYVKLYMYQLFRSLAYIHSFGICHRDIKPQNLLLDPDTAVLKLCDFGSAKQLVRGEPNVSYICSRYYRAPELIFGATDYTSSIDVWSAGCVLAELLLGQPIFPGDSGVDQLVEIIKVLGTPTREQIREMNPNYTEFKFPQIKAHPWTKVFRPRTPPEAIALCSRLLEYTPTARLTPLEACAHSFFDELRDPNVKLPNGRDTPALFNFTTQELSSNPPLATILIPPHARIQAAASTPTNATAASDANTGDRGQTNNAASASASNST
Sequence of Epidermal growth factor receptor (Homo sapiens) (P00533 whole entry): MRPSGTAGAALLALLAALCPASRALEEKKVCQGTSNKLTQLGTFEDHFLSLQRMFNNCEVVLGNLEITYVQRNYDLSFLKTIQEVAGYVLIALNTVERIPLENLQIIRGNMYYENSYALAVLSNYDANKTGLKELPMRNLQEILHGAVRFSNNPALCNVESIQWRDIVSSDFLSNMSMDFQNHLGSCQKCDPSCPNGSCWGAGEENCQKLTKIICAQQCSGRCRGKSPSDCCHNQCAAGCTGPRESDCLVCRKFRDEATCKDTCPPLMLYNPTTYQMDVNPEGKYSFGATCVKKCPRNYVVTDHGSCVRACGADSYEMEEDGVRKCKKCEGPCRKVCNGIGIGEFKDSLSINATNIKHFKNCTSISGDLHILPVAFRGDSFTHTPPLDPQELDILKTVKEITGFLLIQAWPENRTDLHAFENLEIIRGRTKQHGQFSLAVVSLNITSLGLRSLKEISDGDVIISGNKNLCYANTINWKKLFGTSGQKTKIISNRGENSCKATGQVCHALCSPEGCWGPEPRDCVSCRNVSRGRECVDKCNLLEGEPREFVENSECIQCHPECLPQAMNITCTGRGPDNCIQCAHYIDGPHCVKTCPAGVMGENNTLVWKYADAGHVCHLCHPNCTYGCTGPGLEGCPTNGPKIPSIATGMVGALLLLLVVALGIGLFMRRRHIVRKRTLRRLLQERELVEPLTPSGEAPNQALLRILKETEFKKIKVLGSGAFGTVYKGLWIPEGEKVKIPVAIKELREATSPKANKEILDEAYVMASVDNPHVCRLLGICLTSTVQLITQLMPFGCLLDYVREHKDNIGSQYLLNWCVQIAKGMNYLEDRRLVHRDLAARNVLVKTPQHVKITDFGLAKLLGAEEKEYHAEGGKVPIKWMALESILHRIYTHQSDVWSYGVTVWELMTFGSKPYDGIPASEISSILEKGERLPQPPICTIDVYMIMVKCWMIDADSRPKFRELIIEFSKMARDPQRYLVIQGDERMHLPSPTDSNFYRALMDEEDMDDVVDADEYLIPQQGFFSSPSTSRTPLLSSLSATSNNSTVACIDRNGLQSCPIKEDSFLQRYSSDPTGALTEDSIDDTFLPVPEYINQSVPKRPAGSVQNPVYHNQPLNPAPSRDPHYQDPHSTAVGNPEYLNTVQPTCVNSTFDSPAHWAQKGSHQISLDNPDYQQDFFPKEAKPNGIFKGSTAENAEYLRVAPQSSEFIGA

GI50 [6] | GI50 [7] | residual activity [8] | inhibition [9] | residual activity [10] | inhibition [11] | residual activity [12] | residual activity [13] | SMILES | inhibition at 100 µM [1] | inhibition at 100 µM [2] | inhibition at 100 µM [3] | inhibition at 100 µM [4] | inhibition at 100 µM [5]
 |  |  |  |  |  |  |  | O=C(Nn1c(-c2cccc([N+](=O)[O-])c2)nc2c(-c3cccs3)n[nH]c2c1=O)c1cccnc1 | 3.9% | 3.26% | 32.8% | 10.2% | 
 |  |  |  |  |  |  |  | COc1cccc(-c2nc3c(-c4ccc(C5CCNCC5)cc4)n[nH]c3c(=O)n2NC(=O)c2ccncc2)c1 | 28.1% | 23.4% | 37% | 32.4% | 18.2%
 |  |  |  |  |  |  |  | CCCc1n[nH]c2c(=O)n(NC(=O)c3ccccc3)c(-c3cccc(OC)c3)nc12 | 6.27% | 16.7% | 23.6% | 20.7% | 9.96%
18.4 µM | 17.1 µM |  |  |  |  |  |  | O=C(Nn1c(-c2cccc([N+](=O)[O-])c2)nc2c(-c3ccc(Cl)cc3)n[nH]c2c1=O)c1ccccc1 | 87.8% | 89% | 94.2% | 88.6% | 86.8%
 |  |  |  |  |  |  |  | CCCc1n[nH]c2c(=O)n(NC(=O)c3ccccc3)c(-c3cccc([N+](=O)[O-])c3)nc12 | 18.7% | 22.9% | 27.8% | 33.2% | 28.8%
 |  |  |  |  |  |  |  | O=C(Nn1c(-c2cccc([N+](=O)[O-])c2)nc2c(-c3ccco3)n[nH]c2c1=O)c1cccnc1 | 11.7% | 19.2% | 1.66% | 1.51% | -0.61%
15.2 µM | 16 µM |  |  |  |  |  |  | CCCc1nc2c(-c3ccc(Cl)cc3)n[nH]c2c(=O)n1NC(=O)Cc1ccccc1 | 91.4% |  | 89.7% |  | 
22.1 µM | 44.9 µM |  |  |  |  |  |  | COc1cccc(Cc2nc3c(-c4ccc(Cl)cc4)n[nH]c3c(=O)n2NC(=O)c2ccccc2)c1 | 89.3% |  | 93.2% |  | 
 |  |  |  |  |  |  |  | O=C(Nn1c(-c2cccc([N+](=O)[O-])c2)nc2c(-c3cccc(Cl)c3)n[nH]c2c1=O)c1ccccc1 | 89.8% | 78.2% | 93.8% |  | 
 |  |  |  |  |  |  |  | COc1cccc(-c2nc3c(-c4ccco4)n[nH]c3c(=O)n2NC(=O)c2cccnc2)c1 | 12.8% | 34.1% | 30.1% | 14.9% | 25%
5.37 µM | 12.9 µM | 7% | 94% | 82% | 93% | 6% | 92% | CCCCCc1nc2c(-c3ccc(Cl)cc3)n[nH]c2c(=O)n1NC(=O)c1cccc(C)c1 | 90.5% |  | 88.8% |  | 
 |  |  |  |  |  |  |  | O=C(Nn1c(-c2cccc([N+](=O)[O-])c2)nc2c(-c3ccc(Cl)cc3)n[nH]c2c1=O)c1cccnc1 | 15.1% | 16.3% | 31% | 19.7% | 30.2%
 |  |  |  |  |  |  |  | O=C(Nn1c(-c2cccc([N+](=O)[O-])c2)nc2c(-c3ccc(F)cc3)n[nH]c2c1=O)c1cccnc1 | 24.7% | 24.5% | 24.9% | 28.8% | 19.3%
 |  |  |  |  |  |  |  | COc1cccc(-c2nc3c(-c4ccc(Cl)cc4)n[nH]c3c(=O)n2NC(=O)c2ccncc2)c1 | 46% | 39.6% | 54.4% | 46% | 42.5%
9.26 µM | 29.2 µM |  |  |  |  |  |  | CCCc1nc2c(-c3ccc(Cl)cc3)n[nH]c2c(=O)n1NC(=O)c1ccccc1 | 91.1% |  | 89.4% |  | 
6.39 µM | 15.1 µM | 26% | 89% | 113% | 74% | 11% | 77% | O=C(Cc1ccccc1)Nn1c(CC2CCCCC2)nc2c(-c3ccc(Cl)cc3)n[nH]c2c1=O | 85.5% |  | 79.8% |  | 

GI50 [6] | GI50 [7] | residual activity [8] | inhibition [9] | residual activity [10] | inhibition [11] | residual activity [12] | residual activity [13] | SMILES | inhibition at 100 µM [1] | inhibition at 100 µM [2] | inhibition at 100 µM [3] | inhibition at 100 µM [4] | inhibition at 100 µM [5]
 |  |  |  |  |  |  |  | CC(C)Cc1n[nH]c2c(=O)n(NC(=O)c3ccncc3)c(-c3cccc([N+](=O)[O-])c3)nc12 |  | 38.7% | 55.3% |  | 35.8%
 |  |  |  |  |  |  |  | O=C(Nn1c(-c2cccc([N+](=O)[O-])c2)nc2c(CCc3ccccc3)n[nH]c2c1=O)c1ccccc1 | 89.7% | 92% | 92.5% | 73.9% | 
 |  |  |  |  |  |  |  | O=C(Nn1c(-c2cccc([N+](=O)[O-])c2)nc2c(-c3ccco3)n[nH]c2c1=O)c1ccccc1 | 21.2% | 23% | 16.1% | 18.7% | 17.9%
23.4 µM | 86.7 µM |  |  |  |  |  |  | O=C(Nn1c(CCc2ccccc2)nc2c(-c3ccc(Cl)cc3)n[nH]c2c1=O)c1ccccc1 | 86.5% |  | 85.6% |  | 
1.06 µM | > 100 µM |  |  |  |  |  |  | CC(C)(C)c1ccc(C(=O)Nn2c(CC3CCCCC3)nc3c(-c4ccc(Cl)cc4)n[nH]c3c2=O)cc1 | 72.3% |  | 65.2% |  | 
 |  |  |  |  |  |  |  | O=C(Nn1c(-c2cccc([N+](=O)[O-])c2)nc2c(-c3ccc(F)cc3)n[nH]c2c1=O)c1ccccc1 | 92% | 88.5% | 90.8% | 80.7% | 77.7%
 |  |  |  |  |  |  |  | COc1cccc(-c2nc3c(-c4cccc(Cl)c4)n[nH]c3c(=O)n2NC(=O)c2ccccc2)c1 | 91% | 81.9% | 93.5% |  | 
20.4 µM | 17.9 µM |  |  |  |  |  |  | COc1cccc(-c2nc3c(-c4ccc(Cl)cc4)n[nH]c3c(=O)n2NC(=O)c2ccccc2)c1 | 87.3% | 84.9% | 94.1% | 81.8% | 81.7%
 |  |  |  |  |  |  |  | O=C(Nn1c(-c2cccc([N+](=O)[O-])c2)nc2c(CCc3ccccc3)n[nH]c2c1=O)c1cccnc1 | 20.1% | 28.5% | 22.5% | 19% | 30.1%
20.6 µM | 20.1 µM |  |  |  |  |  |  | O=C(Nn1c(-c2ccccc2)nc2c(-c3ccc(Cl)cc3)n[nH]c2c1=O)c1ccccc1 | 92% |  | 90.2% |  | 
0.85 µM | 0.35 µM |  |  |  |  |  |  | COc1cccc2c1C(=O)c1c(O)c3c(c(O)c1C2=O)C[C@@](O)(C(=O)CO)C[C@@H]3O[C@H]1C[C@H](N)[C@H](O)[C@H](C)O1 [DOXORUBICIN] | 60.9% |  | 62.8% |  | 
 |  |  |  |  |  |  |  | CCCc1n[nH]c2c(=O)n(NC(=O)c3ccncc3)c(-c3cccc(OC)c3)nc12 | 0.07% | 11.4% | 4.04% | 11.2% | 4.04%
1.8 µM | 10.2 µM |  |  |  |  |  |  | O=C(Nn1c(CCC2CCCC2)nc2c(-c3ccc(Cl)cc3)n[nH]c2c1=O)c1ccccc1 | 87.3% |  | 89.6% |  | 
 |  |  |  |  |  |  |  | CCCc1n[nH]c2c(=O)n(NC(=O)c3ccncc3)c(-c3cccc([N+](=O)[O-])c3)nc12 | -0.83% | 14.2% | 15.1% | 9.95% | 15.1%
 |  |  |  |  |  |  |  | COc1cccc(-c2nc3c(-c4ccco4)n[nH]c3c(=O)n2NC(=O)c2ccccc2)c1 | 49.8% | 43.2% | 50.5% | 53.8% | 35.2%
20.6 µM | 21.5 µM |  |  |  |  |  |  | CC(C)(C)c1ccc(C(=O)Nn2c(CCC3CCCC3)nc3c(-c4ccc(Cl)cc4)n[nH]c3c2=O)cc1 | 76.8% |  | 64.2% |  | 
